For experiment [1], the target named is DNA gyrase subunit A/DNA gyrase subunit B (Mycobacterium tuberculosis (strain ATCC 25618 / H37Rv), UniProt P9WG45+P9WG47). Nature of the experiment: Inhibition of Mycobacterium tuberculosis DNA gyrase GyrA/GyrB. Format: protein-complex assay. The method in brief: (§1)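 Enzyme unit: protein needed for 50% supercoiling of 0.4 μg relaxed pBR322 DNA in 1 h at 37°C. Wild-type and mutant enzymes assayed in parallel on the same day under identical conditions. Repeated two to four times; representative values reported.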

For experiment [2], the target named is DNA gyrase (Escherichia coli, UniProt P0AES4+P0AES6). The experiment in a line: Inhibition of Escherichia coli DNA gyrase GyrA/GyrB. Format: protein-complex assay. Put shortly: as §1
In experiment [3] the target is DNA gyrase subunit A/DNA gyrase subunit B (Mycobacterium tuberculosis (strain ATCC 25618 / H37Rv)) (UniProt P9WG45+P9WG47).
In experiment [4] the test system is Escherichia coli. Nature of the experiment: Antimicrobial activity against Escherichia coli harboring DNA gyrase GyrA QRDR. The format is functional, organism-based.
Experiment [5] deals with Salmonella typhimurium. Nature of the experiment: Antimicrobial activity against Salmonella enterica Typhimurium harboring DNA gyrase GyrA QRDR. The format is functional, Salmonella enterica subsp. enterica serovar Typhimurium.
Experiment [6] concerns Haemophilus influenzae. Nature of the experiment: Antimicrobial activity against Haemophilus influenzae harboring DNA gyrase GyrA QRDR. Format: functional.
In experiment [7] the test system is Pseudomonas aeruginosa. The experiment in a line: Antimicrobial activity against Pseudomonas aeruginosa harboring DNA gyrase GyrA QRDR. Format: functional, organism-based.
For experiment [8], the system named is Klebsiella oxytoca. Nature of the experiment: Antimicrobial activity against Klebsiella oxytoca harboring DNA gyrase GyrA QRDR. The format is functional.
The subject of experiment [9] is Methylovorus. Nature of the experiment: Antimicrobial activity against Methylovorus sp. harboring DNA gyrase GyrA QRDR. The format is functional.
Experiment [10] concerns Neisseria gonorrhoeae. Nature of the experiment: Antimicrobial activity against Neisseria gonorrhoeae harboring DNA gyrase GyrA QRDR. The format is functional.
Experiment [11] has as its system Helicobacter pylori. Nature of the experiment: Antimicrobial activity against Helicobacter pylori 1 harboring DNA gyrase GyrA QRDR. The format is functional.
Experiment [12] concerns Helicobacter pylori. The experiment in a line: Antimicrobial activity against Helicobacter pylori 2 harboring DNA gyrase GyrA QRDR. The format is functional.
In experiment [13] the test system is Ehrlichia chaffeensis. The experiment in a line: Antimicrobial activity against Ehrlichia chaffeensis harboring DNA gyrase GyrA QRDR. The format is functional.
For experiment [14], the system named is Bacteroides fragilis. Nature of the experiment: Antimicrobial activity against Bacteroides fragilis harboring DNA gyrase GyrA QRDR. Format: functional.
Experiment [15] has as its system Borrelia burgdorferi. Nature of the experiment: Antimicrobial activity against Borrelia burgdorferi harboring DNA gyrase GyrA QRDR. The format is functional. To be noted: Borreliella burgdorferi.
Experiment [16] deals with Staphylococcus aureus. Nature of the experiment: Antimicrobial activity against Staphylococcus aureus harboring DNA gyrase GyrA QRDR. Format: functional, organism-based.
Experiment [17] has as its system Enterococcus faecalis. Nature of the experiment: Antimicrobial activity against Enterococcus faecalis harboring DNA gyrase GyrA QRDR. Format: functional.
Experiment [18] relates to Streptococcus pneumoniae. The experiment in a line: Antimicrobial activity against Streptococcus pneumoniae harboring DNA gyrase GyrA QRDR. The format is functional, organism-based.
The subject of experiment [19] is Mycolicibacterium smegmatis. The experiment in a line: Antimicrobial activity against Mycobacterium smegmatis harboring DNA gyrase GyrA QRDR. The format is functional, organism-based.
Experiment [20] deals with Mycolicibacterium fortuitum. Nature of the experiment: Antimicrobial activity against Mycobacterium fortuitum harboring DNA gyrase GyrA QRDR. Format: functional, organism-based.
For experiment [21], the system named is Bacillus subtilis. The experiment in a line: Antimicrobial activity against Bacillus subtilis harboring DNA gyrase GyrA QRDR. Format: functional.
The test system of experiment [22] is Escherichia coli. The experiment in a line: Antimicrobial activity against Escherichia coli harboring DNA gyrase GyrB QRDR. The format is functional, organism-based.
Experiment [23] relates to Salmonella typhimurium. The experiment in a line: Antimicrobial activity against Salmonella enterica Typhimurium harboring DNA gyrase GyrB QRDR. The format is functional, Salmonella enterica subsp. enterica serovar Typhimurium.
The test system of experiment [24] is Haemophilus influenzae. Nature of the experiment: Antimicrobial activity against Haemophilus influenzae harboring DNA gyrase GyrB QRDR. Format: functional.
The subject of experiment [25] is Pseudomonas aeruginosa. The experiment in a line: Antimicrobial activity against Pseudomonas aeruginosa harboring DNA gyrase GyrB QRDR. The format is functional, organism-based.
Experiment [26] deals with Klebsiella oxytoca. Nature of the experiment: Antimicrobial activity against Klebsiella oxytoca harboring DNA gyrase GyrB QRDR. The format is functional.
Experiment [27] has as its system Methylovorus. Nature of the experiment: Antimicrobial activity against Methylovorus sp. harboring DNA gyrase GyrB QRDR. Format: functional.
For experiment [28], the system named is Neisseria gonorrhoeae. Nature of the experiment: Antimicrobial activity against Neisseria gonorrhoeae harboring DNA gyrase GyrB QRDR. Format: functional.
The subject of experiment [29] is Helicobacter pylori. Nature of the experiment: Antimicrobial activity against Helicobacter pylori harboring DNA gyrase GyrB QRDR. Format: functional.
Experiment [30] relates to Ehrlichia chaffeensis. Nature of the experiment: Antimicrobial activity against Ehrlichia chaffeensis harboring DNA gyrase GyrB QRDR. Format: functional.
The test system of experiment [31] is Bacteroides fragilis. Nature of the experiment: Antimicrobial activity against Bacteroides fragilis harboring DNA gyrase GyrB QRDR. The format is functional.
The test system of experiment [32] is Borrelia burgdorferi. The experiment in a line: Antimicrobial activity against Borrelia burgdorferi harboring DNA gyrase GyrB QRDR. Format: functional. As to conditions: Borreliella burgdorferi.
Experiment [33] has as its system Staphylococcus aureus. Nature of the experiment: Antimicrobial activity against Staphylococcus aureus harboring DNA gyrase GyrB QRDR. Format: functional, organism-based.
Experiment [34] deals with Enterococcus faecalis. Nature of the experiment: Antimicrobial activity against Enterococcus faecalis harboring DNA gyrase GyrB QRDR. The format is functional.
For experiment [35], the system named is Streptococcus pneumoniae. The experiment in a line: Antimicrobial activity against Streptococcus pneumoniae harboring DNA gyrase GyrB QRDR. The format is functional, organism-based.
Experiment [36] concerns Mycolicibacterium smegmatis. Nature of the experiment: Antimicrobial activity against Mycobacterium smegmatis harboring DNA gyrase GyrB QRDR. Format: functional, organism-based.
Experiment [37] concerns Mycolicibacterium fortuitum. The experiment in a line: Antimicrobial activity against Mycobacterium fortuitum harboring DNA gyrase GyrB QRDR. Format: functional, organism-based.
The subject of experiment [38] is Bacillus subtilis. Nature of the experiment: Antimicrobial activity against Bacillus subtilis harboring DNA gyrase GyrB QRDR. Format: functional.
Experiment [39] has as its target DNA gyrase (Escherichia coli) (UniProt P0AES6+P0AES4).

The results in this text go back to ChEMBL document CHEMBL1275433 (Antimicrob Agents Chemother, 2008).

The structures appear in SMILES notation. ≈ marks a conversion by molar mass, not a printed value.

The term IC50 denotes the concentration that inhibits the measured activity by half.

Chain of DNA gyrase subunit A/DNA gyrase subunit B (P9WG45 whole entry): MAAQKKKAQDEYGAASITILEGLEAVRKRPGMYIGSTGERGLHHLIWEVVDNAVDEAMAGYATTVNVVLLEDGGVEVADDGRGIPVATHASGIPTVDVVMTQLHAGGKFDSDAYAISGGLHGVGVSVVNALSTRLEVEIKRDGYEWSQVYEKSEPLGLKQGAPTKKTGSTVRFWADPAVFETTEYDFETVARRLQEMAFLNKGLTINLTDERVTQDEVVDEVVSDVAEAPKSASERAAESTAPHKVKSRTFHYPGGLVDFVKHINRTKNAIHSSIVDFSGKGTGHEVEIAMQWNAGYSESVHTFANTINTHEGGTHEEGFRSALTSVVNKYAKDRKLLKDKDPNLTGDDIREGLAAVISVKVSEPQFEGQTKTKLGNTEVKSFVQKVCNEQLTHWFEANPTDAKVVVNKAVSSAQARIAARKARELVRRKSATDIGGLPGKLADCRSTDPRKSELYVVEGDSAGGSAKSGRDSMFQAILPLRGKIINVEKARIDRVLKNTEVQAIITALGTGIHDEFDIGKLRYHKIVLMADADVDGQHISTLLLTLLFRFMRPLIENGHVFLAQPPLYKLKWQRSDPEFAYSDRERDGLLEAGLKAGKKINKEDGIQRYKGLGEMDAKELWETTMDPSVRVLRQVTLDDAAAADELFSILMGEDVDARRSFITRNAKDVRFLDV
Chain of DNA gyrase subunit A/DNA gyrase subunit B (P9WG47 whole entry): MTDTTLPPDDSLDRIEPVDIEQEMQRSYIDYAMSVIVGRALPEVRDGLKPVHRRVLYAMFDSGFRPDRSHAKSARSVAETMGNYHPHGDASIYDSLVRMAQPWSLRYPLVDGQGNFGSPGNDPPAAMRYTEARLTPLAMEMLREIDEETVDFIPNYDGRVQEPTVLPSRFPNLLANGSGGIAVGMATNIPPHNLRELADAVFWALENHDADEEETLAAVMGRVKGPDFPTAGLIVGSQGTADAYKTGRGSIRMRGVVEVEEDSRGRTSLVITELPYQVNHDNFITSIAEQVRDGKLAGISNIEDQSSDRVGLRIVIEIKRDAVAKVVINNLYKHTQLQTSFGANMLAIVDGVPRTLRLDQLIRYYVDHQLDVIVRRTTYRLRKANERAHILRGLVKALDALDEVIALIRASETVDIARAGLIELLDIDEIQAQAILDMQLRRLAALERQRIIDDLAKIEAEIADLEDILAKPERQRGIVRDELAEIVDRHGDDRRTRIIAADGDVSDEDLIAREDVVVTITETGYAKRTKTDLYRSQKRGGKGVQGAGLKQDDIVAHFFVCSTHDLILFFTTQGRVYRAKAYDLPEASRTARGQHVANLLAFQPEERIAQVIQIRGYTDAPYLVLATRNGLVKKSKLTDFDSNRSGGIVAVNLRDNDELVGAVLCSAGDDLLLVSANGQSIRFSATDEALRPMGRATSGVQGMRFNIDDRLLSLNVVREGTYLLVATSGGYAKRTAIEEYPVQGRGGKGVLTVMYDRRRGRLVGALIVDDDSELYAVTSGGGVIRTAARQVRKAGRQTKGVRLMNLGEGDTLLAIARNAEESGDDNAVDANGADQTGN

Turning to `CCn1cc(C(=O)O)c(=O)c2cc(F)c(N3CCNCC3)nc21` [ENOXACIN], the figures for the IC50 in experiment [1] and in experiment [2] were 156 µM and 14 µM, respectively.
The compound `COc1c(N2C[C@@H]3CCCN[C@@H]3C2)c(F)cc2c(=O)c(C(=O)O)cn(C3CC3)c12` [MOXIFLOXACIN] came in with a CC25 in experiment [3] of 2 µM.
Compound `CCn1cc(C(=O)O)c(=O)c2ccc(C)nc21` [NALIDIXIC ACID] registered an IC50 in experiment [1] of 4750 µM.
Turning to `CC1COc2c(N3CCN(C)CC3)c(F)cc3c(=O)c(C(=O)O)cn1c23` (centres undefined) [OFLOXACIN], the IC50 in experiment [1] came out at 28 µM; in [4] it was 0.3 µg/mL (≈ 0.83 µM); in [7], 0.5 µg/mL (≈ 1.38 µM); in experiment [16] it was 10 µg/mL (≈ 27.7 µM); in experiment [18], 40 µg/mL (≈ 111 µM); in [19] it was 10 µg/mL (≈ 27.7 µM). Moreover, the IC50 in experiment [20] came out at 1 µg/mL (≈ 2.77 µM); in [22], 0.3 µg/mL (≈ 0.83 µM); in experiment [25], 0.5 µg/mL (≈ 1.38 µM); in experiment [33] it was 10 µg/mL (≈ 27.7 µM); in [35], 40 µg/mL (≈ 111 µM); in [36], 10 µg/mL (≈ 27.7 µM). Also, the midpoint of inhibition in experiment [37], the IC50, lay at 1 µg/mL (≈ 2.77 µM). Besides, the MIC50 in experiment [4] was determined as 0.01 µg/mL (≈ 0.0277 µM); in experiment [5], 0.01 µg/mL (≈ 0.0277 µM); in experiment [6] it was 0.01 µg/mL (≈ 0.0277 µM); in [7] it was 0.25 µg/mL (≈ 0.692 µM); in [8], 0.01 µg/mL (≈ 0.0277 µM); in experiment [9] it was 0.8 µg/mL (≈ 2.21 µM). Further, the MIC50 in [10] was 0.008 µg/mL (≈ 0.0221 µM); in experiment [11], 0.06 µg/mL (≈ 0.166 µM); in experiment [12], 0.25 µg/mL (≈ 0.692 µM); in experiment [13] it was 16 µg/mL (≈ 44.3 µM); in experiment [14] it was 4 µg/mL (≈ 11.1 µM); in experiment [15] it was 8 µg/mL (≈ 22.1 µM). Also, the MIC50 worked out at 0.5 µg/mL (≈ 1.38 µM) in experiment [16]; 1 µg/mL (≈ 2.77 µM) in experiment [17]; 1 µg/mL (≈ 2.77 µM) in [18]; 1 µg/mL (≈ 2.77 µM) in [19]; 0.06 µg/mL (≈ 0.166 µM) in [20]; 0.12 µg/mL (≈ 0.332 µM) in [21]. In addition, the MIC50 worked out at 0.01 µg/mL (≈ 0.0277 µM) in experiment [22]; 0.01 µg/mL (≈ 0.0277 µM) in experiment [23]; 0.012 µg/mL (≈ 0.0332 µM) in [24]; 0.25 µg/mL (≈ 0.692 µM) in experiment [25]; 0.01 µg/mL (≈ 0.0277 µM) in experiment [26]; 0.8 µg/mL (≈ 2.21 µM) in experiment [27]. The MIC50 was found to be 0.008 µg/mL (≈ 0.0221 µM) in experiment [28]; 0.25 µg/mL (≈ 0.692 µM) in [29]; 16 µg/mL (≈ 44.3 µM) in experiment [30]; 4 µg/mL (≈ 11.1 µM) in experiment [31]; 8 µg/mL (≈ 22.1 µM) in experiment [32]; 0.5 µg/mL (≈ 1.38 µM) in experiment [33]. For the same compound, the MIC50 in experiment [34] was 1 µg/mL (≈ 2.77 µM); in experiment [35], 1 µg/mL (≈ 2.77 µM); in [36] it was 1 µg/mL (≈ 2.77 µM); in [37] it was 0.06 µg/mL (≈ 0.166 µM); in experiment [38] it was 0.12 µg/mL (≈ 0.332 µM). The CC25 is 7 µM in [3] and 0.2 µM in [39].
